Assay [1] relates to L1210. Nature of the assay: The concentration required to inhibit the growth of L-1210 leukemic cells was evaluated; 1E-3 to 1E-4. It counts as functional, cell-based. The conditions noted are these: Mus musculus.
For assay [2], the system named is L1210. Nature of the assay: The concentration requiredi (cytidine+2'deoxycytidine) to inhibit the growth of L-1210 leukemic cells was evaluated. In kind it is functional, cell-based. The conditions noted are these: Mus musculus.
The subject of assay [3] is L1210. The assay can be described thus: The concentration required (hypoxanthine+uridine) to inhibit the growth of L-1210 leukemic cells was evaluated; 2E-4 to 2E-5. It counts as functional, cell-based. The conditions noted are these: Mus musculus.
Assay [4] relates to L1210. The assay can be described thus: The concentration required to inhibit the growth of L-1210 leukemic cells was evaluated; 1E-4 to 1E-5. In kind it is functional, cell-based. The conditions noted are these: Mus musculus.
Assay [5] relates to L1210. Nature of the assay: The concentration required to inhibit the growth of L-1210 leukemic cells was evaluated; 1E-4 to 5E-4. The conditions noted are these: Mus musculus. In kind it is functional, cell-based.
Assay [6] has as its system L1210. Nature of the assay: The compound was tested for inhibition of L-1210 leukemic cell growth at 5 x 10 e-5 M along with 10e-5 M adenine. It counts as functional, Mus musculus. More on the design: scale not given: the % may be the effect or the level left. In short, it runs like this:
(§1)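 L-1210 cells were held in static suspension in Fischer's medium with test compound at 5 × 10^-5 M plus either 10^-5 M adenine or 10^-5 M adenosine. Cell numbers were counted, and the rate of increase over the first 24 h was taken as the initial growth rate, given as % of untreated control. Values are means, n = 2.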

For assay [7], the system named is L1210. The assay can be described thus: The compound was tested for inhibition of L-1210 leukemic cell growth at 10 e-4 M along with 10e-5 M adenosine. In kind it is functional, Mus musculus. More on the design: scale not given: the % may be the effect or the level left. An outline of the steps:
(§2)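 Static suspension cultures of murine L-1210 leukemic cells were grown in Fischer's medium with test compound at 10^-4 M plus 10^-5 M adenine or 10^-5 M adenosine. Read-out was the initial growth rate, the increase in cell number during the first 24 h of incubation, relative to untreated control cells (%).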

Assay [8] relates to L1210. Nature of the assay: The compound was tested for inhibition of L-1210 leukemic cell growth at 10 e-4 M. It counts as functional, Mus musculus. More on the design: scale not given: the % may be the effect or the level left. An outline of the steps:
(§3)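 Murine L-1210 leukemic cells were grown in static suspension culture in Fischer's medium. Test compound was added at 5 × 10^-5 or 10^-4 M alone. Initial growth rate is the rate of increase in cell number over the first 24 h of incubation, expressed as % of untreated control. Values are mean (±SD), n = 5.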

In assay [9] the test system is L1210. Nature of the assay: The compound was tested for inhibition of L-1210 leukemic cell growth at 5 x 10 e-5 M. More on the design: scale not given: the % may be the effect or the level left. It counts as functional, Mus musculus. An outline of the steps: as §3
Assay [10] deals with L1210. The assay can be described thus: The compound was tested for inhibition of L-1210 leukemic cell growth at 10 e-4 M along with 10e-5 M adenine. It counts as functional, Mus musculus. More on the design: scale not given: the % may be the effect or the level left. In short, it runs like this:
as §2

Assay [11] concerns L1210. The assay can be described thus: The compound was tested for inhibition of L-1210 leukemic cell growth at 5 x 10 e-5 M along with 10e-5 M adenosine. It counts as functional, Mus musculus. More on the design: scale not given: the % may be the effect or the level left. In short, it runs like this: as §1

Consider `Nc1ccn([C@@H]2O[C@H](CO)[C@@H](O)[C@H]2O)c(=O)n1`, for which the Concentration with L1210 [1] turned out to be 1 mM; in the assay with L1210 [2], 100 µM.
Turning to `Cc1cn([C@H]2C[C@H](O)[C@@H](CO)O2)c(=O)[nH]c1=O`, the results for the Concentration with L1210 [3] and in the assay on L1210 [4] were 200 µM and 100 µM, respectively.
Regarding `Nc1ccn([C@H]2C[C@H](O)[C@@H](CO)O2)c(=O)n1`, the Concentration in the assay on L1210 [5] came to 100 µM.
On to `O=c1c2ccsc2ncn1C1O[C@H](CO)[C@@H](O)[C@H]1O` (some centres not stated), for which the Control was found to be 52% in the assay with L1210 [6]; 50% in the assay on L1210 [7]; 16% in the assay on L1210 [8]; 32% in the assay with L1210 [9]; 25% with L1210 [10]; 57% with L1210 [11].
In the case of `O=c1ccn([C@@H]2O[C@H](CO)[C@@H](O)[C@H]2O)c(=O)[nH]1`, the Concentration in the assay with L1210 [1] was determined as 1 mM.
